Tests used:
Estrogen receptor beta = Estrogen receptor beta (Homo sapiens, UniProt Q92731); assay: Binding affinity against human estrogen receptor beta
In short: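 Competitive binding to human ERβ, reported as Ki (nM). Compounds generally run in duplicate; minimum significant ratio for the binding assay is 2-fold.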

Rattus norvegicus [1] = assay: (§1) Percent decrease in serum cholesterol in ovariectomized (OVX) rats at 10 mg/kg dose; format: functional; set-up: scale not given: the % may be the effect or the level left
In short: (§2)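 Six-month-old ovariectomized rats were dosed orally for 5 weeks, and total serum cholesterol was measured against OVX controls. Groups were compared by one-way ANOVA with p < 0.05.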

Rattus norvegicus [2] = assay: (§3) Percent decrease in serum cholesterol in ovariectomized (OVX) rats at 0.10 mg/kg dose; format: functional; conditions: dose 0.1 mg/kg; in short: as §2
Rattus norvegicus [3] = assay: as §1; format: functional; in short: as §2
Rattus norvegicus [4] = species: Rattus norvegicus; assay: Effective dose in rat; format: functional
Rattus norvegicus [5] = assay: Bone density at proximal metaphysis of excised femur in ovariectomized (OVX) rats at 1.00 mg/kg dose; format: functional
In short: (§4)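 Six-month-old ovariectomized rats were dosed orally for 5 weeks. Bone density was measured at the proximal metaphysis of the excised femur. Percent protection was calculated for each animal as (BMD test − BMD OVX)/(BMD sham − BMD OVX) × 100. Statistics used one-way ANOVA with p < 0.05.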

Rattus norvegicus [6] = assay: Bone density at proximal metaphysis of excised femur in ovariectomized (OVX) rats at 10.00 mg/kg dose; format: functional; in short: as §4
Rattus norvegicus [7] = assay: Bone density at proximal metaphysis of excised femur in ovariectomized (OVX) rats at 0.01 mg/kg dose; format: functional; in short: as §4
Rattus norvegicus [8] = assay: Bone density at proximal metaphysis of excised femur in ovariectomized (OVX) rats at 0.1 mg/kg dose; format: functional; in short: as §4
Rattus norvegicus [9] = assay: as §3; set-up: scale not given: the % may be the effect or the level left; conditions: dose 0.1 mg/kg
Estrogen receptor = target: T1, Estrogen receptor (Homo sapiens, UniProt P03372); assay: Binding affinity against human estrogen receptor alpha
T1 sequence (P03372 whole entry): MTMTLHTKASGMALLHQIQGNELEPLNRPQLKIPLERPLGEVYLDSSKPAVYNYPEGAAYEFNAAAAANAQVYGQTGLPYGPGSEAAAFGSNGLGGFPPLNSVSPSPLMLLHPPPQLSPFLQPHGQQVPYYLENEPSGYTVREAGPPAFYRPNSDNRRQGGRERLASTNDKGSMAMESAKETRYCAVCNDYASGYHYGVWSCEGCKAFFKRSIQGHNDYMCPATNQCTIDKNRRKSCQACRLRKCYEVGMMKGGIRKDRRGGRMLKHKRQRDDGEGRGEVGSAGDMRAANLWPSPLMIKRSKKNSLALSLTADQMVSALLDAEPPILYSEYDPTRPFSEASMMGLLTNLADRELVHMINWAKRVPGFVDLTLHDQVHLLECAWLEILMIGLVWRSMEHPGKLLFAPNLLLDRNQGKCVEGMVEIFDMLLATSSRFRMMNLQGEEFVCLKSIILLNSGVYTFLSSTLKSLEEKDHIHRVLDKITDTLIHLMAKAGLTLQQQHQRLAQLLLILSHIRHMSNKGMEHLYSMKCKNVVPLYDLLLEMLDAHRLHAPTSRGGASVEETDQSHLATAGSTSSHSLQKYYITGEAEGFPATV

Estrogen receptor beta, sequence (Q92731 whole entry): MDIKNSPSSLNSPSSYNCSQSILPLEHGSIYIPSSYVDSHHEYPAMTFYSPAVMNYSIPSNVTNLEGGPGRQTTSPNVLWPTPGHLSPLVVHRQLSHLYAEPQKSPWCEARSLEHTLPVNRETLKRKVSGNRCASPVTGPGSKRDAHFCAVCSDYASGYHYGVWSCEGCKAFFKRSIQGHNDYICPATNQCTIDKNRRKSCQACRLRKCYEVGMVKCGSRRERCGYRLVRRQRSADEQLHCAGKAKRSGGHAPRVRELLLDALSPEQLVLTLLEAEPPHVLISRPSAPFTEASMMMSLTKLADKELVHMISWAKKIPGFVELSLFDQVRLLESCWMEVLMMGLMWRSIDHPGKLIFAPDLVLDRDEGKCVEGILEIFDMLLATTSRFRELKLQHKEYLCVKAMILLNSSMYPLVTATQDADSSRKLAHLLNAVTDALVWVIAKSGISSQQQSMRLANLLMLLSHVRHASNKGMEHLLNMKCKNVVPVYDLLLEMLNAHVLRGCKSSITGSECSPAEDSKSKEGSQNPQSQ

C[C@]12CCc3c(ccc4cc(O)ccc34)[C@@H]1CC[C@H]2O
Ki (Estrogen receptor beta): 24 nM
Activity (Rattus norvegicus [1]): 93.8%
Decrease (Rattus norvegicus [2]): 66.3%
Decrease (Rattus norvegicus [3]): 93.8%
ED50 (Rattus norvegicus [4]): < 0.1 mg/kg
Protection (Rattus norvegicus [5]): 59.5%
Protection (Rattus norvegicus [6]): 119%
Protection (Rattus norvegicus [7]): 6.1%
Protection (Rattus norvegicus [8]): 26.5%

C#C[C@]1(O)CC[C@H]2[C@@H]3CCc4cc(O)ccc4[C@H]3CC[C@@]21C [ETHINYL ESTRADIOL]
Activity (Rattus norvegicus [9]): 83.3%
Decrease (Rattus norvegicus [2]): 83.3%

C[C@]12CCc3c(sc4cc(O)ccc34)[C@@H]1CC[C@@H]2O
Ki (Estrogen receptor): 4 nM
Ki (Estrogen receptor beta): 11 nM

C[C@]12CCc3c(sc4cc(O)ccc34)[C@@H]1CC[C@H]2O
Ki (Estrogen receptor): 23 nM
Ki (Estrogen receptor beta): 73 nM

C[C@@]12CCc3c(sc4cc(O)ccc34)[C@H]1CC[C@H]2O
Ki (Estrogen receptor): 13 nM
Ki (Estrogen receptor beta): 17 nM

C[C@@]12CCc3c(sc4cc(O)ccc34)[C@@H]1CC[C@H]2O
Ki (Estrogen receptor): 24 nM
Ki (Estrogen receptor beta): 120 nM

C[C@]12CCc3c(sc4cc(O)ccc34)[C@H]1CC[C@@H]2O
Ki (Estrogen receptor): 10 nM
Ki (Estrogen receptor beta): 47 nM

From ChEMBL document CHEMBL1136468, “B-ring unsaturated estrogens: biological evaluation of 17alpha-Dihydroequilein and novel B-Nor-6-thiaequilenins as tissue selective estrogens” (Bioorg Med Chem Lett, 2003)
